Source: ChEMBL document CHEMBL1126740, “(S)- and (R)-8-(di-n-propylamino)-6,7,8,9-tetrahydro-3H-benz[e]indole-1-carbaldehyde: a new class of orally active 5-HT1A-receptor agonists” (J Med Chem, 1993)
The source made the active and inactive calls. No cut-off for these calls is given here.

Experiments:
Rattus norvegicus [1] = test: In vivo evaluation for 5-HTP accumulation in the hemispheres in male rats (sc); type: functional
Outline: (§1)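 Male Sprague-Dawley rats were pretreated with reserpine 5 mg/kg sc 18 h before dosing. DOPA and 5-HTP in limbic system, striatum and hemispheres were measured by HPLC with electrochemical detection. Dose-response curves used 4–6 dose levels (n = 4) for each region; ED50 was estimated graphically. Partial responses are given as the maximal % reduction at the highest dose tested.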

D(2) dopamine receptor [2] = target: D(2) dopamine receptor (Rattus norvegicus, UniProt P61169); test: Displacement of [3H]spiperone from dopamine receptor D2
Chain of D(2) dopamine receptor (Rattus norvegicus, UniProt P61169) (P61169 whole entry): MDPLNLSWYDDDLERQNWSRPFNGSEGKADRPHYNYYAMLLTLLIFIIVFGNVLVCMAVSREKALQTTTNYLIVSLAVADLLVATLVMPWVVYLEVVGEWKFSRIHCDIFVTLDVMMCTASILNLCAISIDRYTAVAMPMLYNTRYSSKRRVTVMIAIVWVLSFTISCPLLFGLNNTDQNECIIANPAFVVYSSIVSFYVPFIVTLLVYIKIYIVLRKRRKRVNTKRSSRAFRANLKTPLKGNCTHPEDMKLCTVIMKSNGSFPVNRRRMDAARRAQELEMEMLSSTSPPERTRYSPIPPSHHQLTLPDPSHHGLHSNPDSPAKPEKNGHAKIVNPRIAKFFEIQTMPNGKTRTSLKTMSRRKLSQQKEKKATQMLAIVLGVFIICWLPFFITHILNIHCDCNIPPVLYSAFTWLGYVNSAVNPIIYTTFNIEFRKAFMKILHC
Outline: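 Rat striatal membranes in 50 mM potassium phosphate buffer (3 mg original tissue) incubated with 0.5 nM [3H]spiperone for 10 min at 37 °C. Nonspecific binding was defined with 10 μM 6,7-ADTN. Ki was calculated by Cheng–Prusoff; triplicates, 3–7 experiments.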

Rattus norvegicus [3] = species: Rattus norvegicus; test: Compound was tested for 5HT, Dopamine agonist mediated response in reserpine pretreated rats; mix DA, 5-HT syndrome; type: functional, organism-based
Outline: (§2)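 Male Sprague-Dawley rats (200–300 g) were given reserpine 5 mg/kg sc 18 h before testing, then the test drug sc in the neck (n = 4). Motor activity was recorded by photocells for 30 min, with gross behaviour observed throughout. 5-HT syndrome: flat body posture, extended limbs, reciprocal forepaw treading. DA response: locomotion and stereotypies.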

Rattus norvegicus [4] = test: In vivo evaluation for 5-HTP accumulation in the corpus striatum in male rats (sc); type: functional; outline: as §1
Rattus norvegicus [5] = test: Maximal reduction in percent (Partial response) of DOPA accumulation rat limbic system at highest test dose of 3.1 uM/Kg (sc); type: functional
Rattus norvegicus [6] = test: Maximal reduction in percent (Partial response) of DOPA accumulation rat corpus striatum at highest test dose of 3.1 uM/Kg (sc); type: functional; outline: as §1
Rattus norvegicus [7] = test: In vivo evaluation for 5-HTP accumulation in the limbic system in male rats (sc); type: functional; outline: as §1
Rattus norvegicus [8] = test: In vivo evaluation for DOPA accumulation in the hemispheres in male rats at highest dose tested; inactive; type: functional, organism-based; outline: as §1
Rattus norvegicus [9] = test: In vivo evaluation for DOPA accumulation in the limbic system in male rats at highest test dose of 50 uM/Kg (sc); inactive; type: functional, organism-based; outline: as §1
Rattus norvegicus [10] = test: In vivo evaluation for DOPA accumulation in the corpus striatum in male rats at highest test dose of 50 uM/Kg (sc); inactive; type: functional, organism-based; outline: as §1
Rattus norvegicus [11] = test: In vivo evaluation for DOPA accumulation in the hemispheres in male rats at highest test dose of 50 uM/Kg (sc); inactive; type: functional, organism-based; outline: as §1
Rattus norvegicus [12] = species: Rattus norvegicus; test: Compound was tested for 5-HT behavioral response in reserpine pretreated rats; +5HT syndrome; type: functional, organism-based; outline: as §2
Rattus norvegicus [13] = species: Rattus norvegicus; test: Maximal reduction in percent (Partial response) of DOPA accumulation rat corpus striatum at highest test dose; inactive; type: functional, organism-based; outline: as §1
Rattus norvegicus [14] = test: In vivo evaluation for 5-HTP accumulation in the hemispheres in male rats (po); type: functional; outline: as §1
Rattus norvegicus [15] = test: In vivo evaluation for DOPA accumulation in the hemispheres in male rats at highest test dose; inactive; type: functional, organism-based; outline: as §1
[16] = Time taken to reach the maximum concentration of compound at 2 uM/dg administered intravenously; type: ADME, organism-based; conditions: in vivo, iv
Outline: (§3)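 Male Sprague-Dawley rats (300 g) with arterial catheters were dosed 24 h after surgery; orally dosed rats were starved 18 h beforehand. Blood was sampled at intervals up to 12 h and analysed by HPLC with fluorescence detection (ex 285, em 365) or by GC/MS. Cmax is in pmol/mL and tmax in min, mean ± SEM, n = 4–6.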

Rattus norvegicus [17] = test: In vivo evaluation for 5-HTP accumulation in the corpus striatum in male rats (po); type: functional; outline: as §1
[18] = Half life of compound at 2 uM/dg administered intravenously; type: ADME, organism-based; conditions: in vivo, iv
Outline: (§4)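 Male Sprague-Dawley rats (300 g) carrying arterial catheters, used 24 h after surgery; animals dosed orally were starved 18 h beforehand. Blood was sampled at intervals up to 12 h after dosing. Drug levels were measured by HPLC with fluorescence detection (ex 285, em 365) or by GC/MS, calibrated against spiked blank blood. AUC was taken from concentration-time curves; n = 4–6.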

[19] = target: T1, 5-hydroxytryptamine receptor 1A (Mus musculus, UniProt Q64264); test: In vitro binding affinity against 5-hydroxytryptamine 1A receptor using [3H]-8-OH-DPAT as radioligand in CHO cells (sc); type: cell-based, Cricetulus griseus
T1 sequence (Q64264 whole entry): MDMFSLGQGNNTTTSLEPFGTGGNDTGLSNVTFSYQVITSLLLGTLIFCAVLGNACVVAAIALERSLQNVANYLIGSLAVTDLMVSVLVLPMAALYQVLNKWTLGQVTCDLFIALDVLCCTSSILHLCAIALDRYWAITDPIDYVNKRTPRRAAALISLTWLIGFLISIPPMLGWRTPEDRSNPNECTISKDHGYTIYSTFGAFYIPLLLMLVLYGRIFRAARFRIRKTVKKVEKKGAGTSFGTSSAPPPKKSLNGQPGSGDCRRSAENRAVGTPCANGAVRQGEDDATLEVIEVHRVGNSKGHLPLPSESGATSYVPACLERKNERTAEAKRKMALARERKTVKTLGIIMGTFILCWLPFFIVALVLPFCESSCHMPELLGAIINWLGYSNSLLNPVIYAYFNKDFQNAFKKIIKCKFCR

[20] = Area under curve at 10 uM/dg administered perorally; type: ADME; conditions: po; outline: as §4
Rattus norvegicus [21] = species: Rattus norvegicus; test: Maximal reduction in percent (Partial response) of DOPA accumulation rat hemispheres at highest test dose; inactive; type: functional, organism-based; outline: as §1
[22] = Maximum concentration of the drug at 2 umol/dg administered intravenously; type: ADME, organism-based; design: route intravenous; conditions: in vivo, iv; outline: as §3
[23] = Ratio of ED50 values when the compound was administered subcutaneously to that of peroral administration; type: ADME
Outline: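 Male Sprague-Dawley rats (200–300 g) pretreated with reserpine (5 mg/kg sc, 18 h earlier). Compound given sc or po. 5-HTP accumulation in the limbic system was measured by HPLC with electrochemical detection. ED50 values came from dose-response curves of 4–6 dose levels (n = 4), and the sc ED50 was divided by the po ED50.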

Rattus norvegicus [24] = test: Maximal reduction in percent (Partial response) of DOPA accumulation rat corpus striatum at highest test dose of 12.5 uM/Kg (sc); type: functional; outline: as §1
Rattus norvegicus [25] = species: Rattus norvegicus; test: Maximal reduction in percent (Partial response) of DOPA accumulation rat limbic system at highest test dose; inactive; type: functional, organism-based
[26] = Bioavailability in rat; type: ADME, organism-based; conditions: in vivo
Outline: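 Blood was drawn at intervals up to 12 h and assayed by HPLC-fluorescence or GC/MS against spiked blank-blood standards. F is the ratio of oral to intravenous areas under the blood concentration-time curves; n = 4–6.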

Rattus norvegicus [27] = test: Maximal reduction in percent (Partial response) of DOPA accumulation rat limbic system at highest test dose of 12.5 uM/Kg (sc); type: functional
[28] = target: T2, 5-hydroxytryptamine receptor 1A (Rattus norvegicus, UniProt P19327); test: In vitro binding affinity against 5-hydroxytryptamine 1A receptor using [3H]8-OH-DPAT
T2 sequence (P19327 whole entry): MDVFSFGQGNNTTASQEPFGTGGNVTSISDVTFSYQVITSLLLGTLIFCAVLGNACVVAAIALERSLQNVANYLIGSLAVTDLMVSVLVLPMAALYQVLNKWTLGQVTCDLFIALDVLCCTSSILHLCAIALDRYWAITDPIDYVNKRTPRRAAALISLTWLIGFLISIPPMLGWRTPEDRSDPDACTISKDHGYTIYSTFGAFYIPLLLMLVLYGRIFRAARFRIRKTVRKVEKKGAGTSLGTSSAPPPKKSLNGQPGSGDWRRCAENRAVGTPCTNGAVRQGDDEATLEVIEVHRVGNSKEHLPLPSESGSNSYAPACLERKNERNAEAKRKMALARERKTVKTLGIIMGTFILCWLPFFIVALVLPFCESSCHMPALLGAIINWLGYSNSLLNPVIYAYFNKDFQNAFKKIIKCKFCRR
Outline: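 Rat whole-brain membranes (brainstem and cerebellum removed) in 50 mM Tris pH 8.0 containing NaCl, CaCl2, MgCl2 and 10 μM pargyline, 10 mg tissue per tube. Nonspecific binding was defined with 10 μM 5-HT. IC50 was taken by semi-log linear regression and Ki by Cheng–Prusoff; triplicates.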

[29] = Maximum concentration of the drug at 10 umol/dg administered perorally; type: ADME, organism-based; design: route oral; conditions: in vivo, po; outline: as §3
Rattus norvegicus [30] = test: In vivo evaluation for 5-HTP accumulation in the limbic system in male rats (po); type: functional; outline: as §1
D(2) dopamine receptor [31] = target: D(2) dopamine receptor (Homo sapiens, UniProt P14416); test: In vitro binding affinity against dopamine receptor D2 using [3H]raclopride as radioligand in CHO cells (sc); type: cell-based, Cricetulus griseus
Chain of D(2) dopamine receptor (Homo sapiens, UniProt P14416) (P14416 whole entry): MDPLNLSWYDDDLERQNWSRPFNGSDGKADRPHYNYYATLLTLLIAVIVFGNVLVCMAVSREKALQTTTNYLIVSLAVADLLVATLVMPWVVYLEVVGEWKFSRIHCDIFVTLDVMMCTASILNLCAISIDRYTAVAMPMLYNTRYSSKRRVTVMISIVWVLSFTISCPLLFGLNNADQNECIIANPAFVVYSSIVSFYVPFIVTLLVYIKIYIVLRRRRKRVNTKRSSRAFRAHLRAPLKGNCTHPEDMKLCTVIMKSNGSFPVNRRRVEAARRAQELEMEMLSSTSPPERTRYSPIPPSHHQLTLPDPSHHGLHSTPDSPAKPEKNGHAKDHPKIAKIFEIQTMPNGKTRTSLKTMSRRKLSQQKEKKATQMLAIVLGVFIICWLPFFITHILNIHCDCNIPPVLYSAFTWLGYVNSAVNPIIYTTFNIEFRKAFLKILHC

[32] = Area under curve at 2 uM/dg administered intravenously; type: ADME; conditions: iv; outline: as §4

SMILES	ED50 (Rattus norvegicus [1]) [µmol/kg]	Ki (D(2) dopamine receptor [2]) [nM]	ED50 (Rattus norvegicus [4]) [µmol/kg]	ED50 (Rattus norvegicus [7]) [µmol/kg]	ED50 (Rattus norvegicus [9])	ED50 (Rattus norvegicus [10])	ED50 (Rattus norvegicus [11])	Behavioral response (Rattus norvegicus [12])	further results
CCCN(CCC)[C@H]1CCc2ccc3[nH]ccc3c2C1	0.2	146	0.3	0.16					Behavioral response (Rattus norvegicus [3]): Active; Reduction (Rattus norvegicus [5]): 31%; Reduction (Rattus norvegicus [6]): 37%; ED50 (Rattus norvegicus [8]): inactive
CCCN(CCC)[C@@H]1CCc2cccc(O)c2C1	0.05	826	0.047	0.036	inactive	inactive	inactive	Active	
CCCN(CCC)[C@H]1CCc2cccc(O)c2C1	0.077	5070	0.065	0.061	inactive	inactive	inactive	Active	
CCCN(CCC)[C@H]1CCc2ccc3[nH]cc(C(C)=O)c3c2C1	0.095	3590	0.08	0.09				Active	ED50 (Rattus norvegicus [13]): inactive; ED50 (Rattus norvegicus [14]): 1.1 µmol/kg; ED50 (Rattus norvegicus [15]): inactive; Tmax at 2 µM [16]: 2 min; ED50 (Rattus norvegicus [17]): 1.1 µmol/kg; half-life at 2 µM [18]: 60 min; Ki [19]: 0.2 nM; AUC [20]: 2224 pM/h/g; ED50 (Rattus norvegicus [21]): inactive; Cmax [22]: 849 pM ml-1; Ratio [23]: 18; Reduction (Rattus norvegicus [24]): 25%; ED50 (Rattus norvegicus [25]): inactive; bioavailability [26]: 72%; Reduction (Rattus norvegicus [27]): 37%; Ki [28]: 2 nM; Cmax [29]: 606 pM ml-1; ED50 (Rattus norvegicus [30]): 0.5 µmol/kg; Ki (D(2) dopamine receptor [31]): 423 nM; AUC [32]: 607 pM/h/g
